From ChEMBL document CHEMBL5352427, “Isoquinolone derivatives as lysophosphatidic acid receptor 5 (LPA5) antagonists: Investigation of structure-activity relationships, ADME properties and analgesic effects” (Eur J Med Chem, 2022)
Values after ≈ are worked out from the molar mass of the structure shown. Active and inactive are the calls of the source.

Assays:
[1] = species on record: Homo sapiens; test: Selectivity ratio of IC50 for antagonist activity at human LPA5 receptor expressed in RH7777 cells assessed as inhibition of LPA-induced cAMP accumulation to IC50 for antagonist activity at human LPA5 receptor expressed in RH7777 cells assessed as inhibition of LPA-induced calcium mobilization; type: cell-based
[2] = molecular target: T1, Lysophosphatidic acid receptor 5 (Homo sapiens, UniProt Q9H1C0); test: Antagonist activity at human LPA5 receptor expressed in RH7777 cells assessed as inhibition of EC80 concentration of hexadecyl LPA-induced calcium mobilization incubated for 15 mins by FLIPR method; type: functional, cell-based
T1 sequence (Q9H1C0 whole entry): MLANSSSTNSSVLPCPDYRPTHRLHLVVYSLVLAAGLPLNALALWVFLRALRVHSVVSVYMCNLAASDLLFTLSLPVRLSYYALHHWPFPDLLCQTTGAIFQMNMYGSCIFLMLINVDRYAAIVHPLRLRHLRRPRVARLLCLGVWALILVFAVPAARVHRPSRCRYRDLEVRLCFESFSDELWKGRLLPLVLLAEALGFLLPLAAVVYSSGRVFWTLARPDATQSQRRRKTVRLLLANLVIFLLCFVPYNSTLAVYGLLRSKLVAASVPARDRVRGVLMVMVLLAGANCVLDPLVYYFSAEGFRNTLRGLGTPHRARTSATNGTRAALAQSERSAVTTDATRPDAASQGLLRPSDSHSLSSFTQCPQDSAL

[3] = tested on: Rattus norvegicus; test: Antiallodynic activity against CFA-induced mechanical allodynia Sprague-Dawley rat model assessed as reduction paw threshold pain measured at 32 mg/kg, ip; type: functional, organism-based; settings: time 2.0 hrs, TDE = time-dependent effect
How it was run: (§1)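 Adult male Sprague-Dawley rats (230–280 g, n=6/group); 0.1 ml CFA injected into right hind paw. Compounds i.p. (1–2 ml/kg) in 20% DMSO/10% emulphor/saline; AS2717638 in 30% propylene glycol vehicle. Mechanical paw withdrawal threshold (cut-off 26 g) measured every 30 min after single dose; two-way ANOVA, mean ± SEM.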

[4] = molecular target: T1, Lysophosphatidic acid receptor 5; test: Antagonist activity at human LPA5 receptor expressed in RH7777 cells assessed as inhibition of EC80 concentration of LPA-induced cAMP accumulation preincubated for 30 mins followed by Eu-cAMP tracer addition and measured after 1 hr by TR-FRET assay; type: functional, cell-based
How it was run: (§2)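 hLPA5-RH7777 cells, switched to 0.2% FBS medium 20 h prior, lifted with versene, 2,000 cells/well in HBSS/5 mM HEPES/0.1% BSA/0.5 mM IBMX pH 7.4. Compound dilutions with hexadecyl LPA 16:0 EC80 (300 nM) plus forskolin, 30 min room temperature; LANCE Ultra Eu-cAMP tracer/ULight-anti-cAMP 1 h; TR-FRET 665 nm converted to cAMP via standard curve. Three-parameter logistic IC50; ≥3 experiments in duplicate.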

[5] = species on record: Rattus norvegicus; test: Antinociceptive activity in CCI surgery-neuropathic pain induced Sprague-Dawley rat model assessed as reduction in paw threshold pain measured after 2 hrs; type: functional, organism-based; settings: dose 32.0 mg/kg
How it was run: (§3)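 Male Sprague-Dawley rats (n=6), ketamine/xylazine anesthesia; four chromic gut ligatures ~1 mm apart around the right sciatic nerve. Drugs i.p. in DMSO/emulphor/saline (AS2717638 in propylene glycol vehicle), single or cumulative dosing with paw withdrawal threshold (cut-off 26 g) measured every 30 min.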

[6] = molecular target: T1, Lysophosphatidic acid receptor 5; test: Antagonist activity at human LPA5 receptor expressed in RH7777 cells assessed as inhibition of EC80 concentration of LPA-induced cAMP accumulation preincubated for 30 mins followed by Eu-cAMP tracer addition and measured after 1 hr by TR-FRET assay relative to hexadecyl LPA; type: functional, cell-based; settings: filed as antagonist; how it was run: as §2
[7] = species on record: Rattus norvegicus; test: Antiallodynic activity against CFA-induced mechanical allodynia Sprague-Dawley rat model assessed as reduction paw threshold pain measured after 2 hrs; type: functional, organism-based; settings: dose 32.0 mg/kg; how it was run: as §1
[8] = molecular target: T1, Lysophosphatidic acid receptor 5; test: Antagonist activity at human LPA5 receptor expressed in RH7777 cells assessed as inhibition of EC80 concentration of hexadecyl LPA-induced calcium mobilization incubated for 15 mins by FLIPR method relative to hexadecyl LPA; type: functional, cell-based; settings: filed as antagonist
[9] = tested on: Rattus norvegicus; test: Antinociceptive activity in CCI surgery-neuropathic pain induced Sprague-Dawley rat model assessed as reduction in paw threshold pain measured at 32 mg/kg, ip; type: functional, organism-based; settings: time 2.0 hrs, TDE = time-dependent effect; how it was run: as §3
[10] = tested on: Rattus norvegicus; test: Antiallodynic activity against CFA-induced Sprague-Dawley rat inflammatory pain model assessed as reduction in paw withdrawal threshold at 32 mg/kg measured after 2 hrs; type: functional, organism-based; how it was run: as §1
[11] = molecular target: T1, Lysophosphatidic acid receptor 5; test: Agonist activity at human LPA5 receptor expressed in RH7777 cells assessed as calcium mobilization incubated for 15 mins by FLIPR method; type: functional, cell-based
How it was run: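 RH7777 cells stably expressing hLPA5, plated 20,000/well in 0.2% FBS medium 18–20 h, loaded 45 min at 37 °C with Calcium 5 dye in HBSS/20 mM HEPES/2.5 mM probenecid pH 7.4. […] Duplicates.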

[12] = molecular target: Lysophosphatidic acid receptor 1 (Homo sapiens) (UniProt Q92633); test: Antagonist activity at human LPA1 receptor expressed in CHO cells assessed as inhibition of LPA-induced calcium mobilization at 10 uM incubated for 15 mins by FLIPR analysis relative to control; type: functional, cell-based
Chain of Lysophosphatidic acid receptor 1 (Homo sapiens) (Q92633 whole entry): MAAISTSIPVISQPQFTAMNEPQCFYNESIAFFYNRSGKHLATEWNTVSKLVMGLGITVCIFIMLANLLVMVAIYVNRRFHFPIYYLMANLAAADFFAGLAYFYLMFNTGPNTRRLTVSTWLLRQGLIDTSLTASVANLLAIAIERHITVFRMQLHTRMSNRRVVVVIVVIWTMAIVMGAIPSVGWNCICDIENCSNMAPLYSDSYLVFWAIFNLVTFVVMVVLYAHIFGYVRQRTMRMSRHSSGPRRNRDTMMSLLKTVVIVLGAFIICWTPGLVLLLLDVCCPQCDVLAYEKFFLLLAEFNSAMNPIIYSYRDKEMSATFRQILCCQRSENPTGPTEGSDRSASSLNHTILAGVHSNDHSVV
How it was run: (§4)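 Calcium mobilization in CHO cells overexpressing LPA1, LPA2 or LPA3, run by a contract lab under its own protocols; compounds tested at single 10 μM.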

[13] = Aqueous solubility of compound at pH 7.4; type: physicochemical; settings: aqueous medium
How it was run: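 Kinetic solubility: 20 mM DMSO stock diluted into PBS (1 mM KH2PO4, 3 mM Na2HPO4, 155 mM NaCl) to a target of 400 μM; triplicates quantified by LC-MS/MS against matrix-matched standards.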

[14] = tested on: Rattus norvegicus; test: Antiallodynic activity against CFA-induced Sprague-Dawley rat inflammatory pain model assessed as reduction in paw withdrawal threshold at 17.8 mg/kg measured after 5 hrs; type: functional, organism-based; how it was run: as §1
[15] = molecular target: T2, Lysophosphatidic acid receptor 3 (Homo sapiens) (UniProt Q9UBY5); test: Antagonist activity at human LPA3 receptor expressed in CHO cells assessed as inhibition of LPA-induced calcium mobilization at 10 uM incubated for 15 mins by FLIPR analysis relative to control; type: functional, cell-based; how it was run: as §4
T2 sequence (whole entry): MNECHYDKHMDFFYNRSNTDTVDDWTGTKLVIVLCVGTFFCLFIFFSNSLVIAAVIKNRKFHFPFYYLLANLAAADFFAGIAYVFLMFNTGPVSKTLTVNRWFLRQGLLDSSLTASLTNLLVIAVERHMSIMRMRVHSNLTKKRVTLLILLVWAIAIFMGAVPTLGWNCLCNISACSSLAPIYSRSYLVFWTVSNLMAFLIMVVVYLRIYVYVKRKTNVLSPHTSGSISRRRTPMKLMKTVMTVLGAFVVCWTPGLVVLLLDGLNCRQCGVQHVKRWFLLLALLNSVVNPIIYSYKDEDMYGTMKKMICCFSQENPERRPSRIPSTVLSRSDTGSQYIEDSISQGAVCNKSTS

[16] = Substrate activity at P-glycoprotein (unknown origin) in MDCK-MDR1 cells assessed as efflux ratio of apparent permeability across basolateral to apical over apical to basolateral side measured after 90 mins by LC-MS/MS analysis; type: ADME, cell-based, Canis lupus familiaris; settings: dog, mdck-mdr1, 1.5 h
How it was run: (§5)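 MDCK-MDR1 cells (passage 5) grown 3 days on Transwell polycarbonate inserts; transport buffer HBSS/10 mM HEPES/0.25% BSA pH 7.4, 30 min preincubation 37 °C with TEER check. 10 μM test article added apical (A-to-B) or basolateral (B-to-A); receiver sampled at 30, 60, 90 min, LC-MS/MS. Papp = (dQ/dt)/(A·Ci); efflux ratio B-to-A/A-to-B. Atenolol, propranolol, digoxin references.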

[17] = Apparent permeability across apical to basolateral side in MDCK-MDR1 cells incubated for 90 mins by LC-MS/MS analysis; type: ADME, cell-based, Canis lupus familiaris; settings: dog, mdck-mdr1, 1.5 h; how it was run: as §5
[18] = molecular target: Lysophosphatidic acid receptor 2 (Homo sapiens) (UniProt Q9HBW0); test: Antagonist activity at human LPA2 receptor expressed in CHO cells assessed as inhibition of LPA-induced calcium mobilization at 10 uM incubated for 15 mins by FLIPR analysis relative to control; type: functional, cell-based; how it was run: as §4
Chain of Lysophosphatidic acid receptor 2 (Homo sapiens) (Q9HBW0 whole entry): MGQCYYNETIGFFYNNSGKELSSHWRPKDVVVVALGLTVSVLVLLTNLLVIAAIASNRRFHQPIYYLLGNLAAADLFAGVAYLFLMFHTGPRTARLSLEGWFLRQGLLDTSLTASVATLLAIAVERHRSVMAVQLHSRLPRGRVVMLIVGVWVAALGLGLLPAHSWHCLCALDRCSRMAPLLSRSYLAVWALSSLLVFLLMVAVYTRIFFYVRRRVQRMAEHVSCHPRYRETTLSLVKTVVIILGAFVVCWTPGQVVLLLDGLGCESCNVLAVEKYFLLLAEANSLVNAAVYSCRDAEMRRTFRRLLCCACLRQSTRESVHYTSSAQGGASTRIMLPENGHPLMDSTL

[19] = molecular target: Lysophosphatidic acid receptor 4 (Homo sapiens) (UniProt Q99677); test: Antagonist activity at human LPA4 receptor expressed in CHO cells assessed as inhibition of LPA-induced calcium accumulation preincubated for 30 mins followed by Eu-cAMP tracer addition and measured after 1 hr by TR-FRET assay relative to hexadecyl LPA; type: functional, cell-based
Chain of Lysophosphatidic acid receptor 4 (Homo sapiens) (Q99677 whole entry): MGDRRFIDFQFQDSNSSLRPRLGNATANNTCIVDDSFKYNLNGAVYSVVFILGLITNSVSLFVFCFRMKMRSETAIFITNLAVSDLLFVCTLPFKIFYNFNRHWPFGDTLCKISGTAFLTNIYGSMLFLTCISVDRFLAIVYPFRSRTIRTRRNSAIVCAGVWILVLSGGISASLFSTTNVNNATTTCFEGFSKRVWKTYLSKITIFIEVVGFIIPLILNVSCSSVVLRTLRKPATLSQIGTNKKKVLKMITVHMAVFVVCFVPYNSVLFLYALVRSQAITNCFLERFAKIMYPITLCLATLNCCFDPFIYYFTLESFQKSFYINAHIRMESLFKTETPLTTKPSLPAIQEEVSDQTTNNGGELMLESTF

SMILES | IC50 [2] | IC50 [4] | inhibition [6] | inhibition [8] | Activity [11] | other results
COc1cc2c(C(=O)N3CCCCC3)cn(-c3noc4ccc(C)cc34)c(=O)c2cc1OC | 0.036 µM | 0.21 µM | 102% | 108% | – | Ratio IC50 [1]: 5.8; Activity [3]: Tde; Activity [5]: Dose-Dependent Effect; Activity [7]: Dose-Dependent Effect; Activity [9]: Tde; Activity [10]: Active
CCN1CCc2ccc(-n3cc(C(=O)N4CCC(F)CC4)c4cc(OC)c(OC)cc4c3=O)cc21 | 0.058 µM | 0.57 µM | 94% | 104% | – | –
COc1cc2c(C(=O)N3CCCCC3)cn(-c3cccc(N(C)C)c3)c(=O)c2cc1OC | 0.087 µM | 0.79 µM | 89% | 104% | inactive | –
C#CC1CCN(C(=O)c2cn(-c3cccc(N(C)C)c3)c(=O)c3cc(OC)c(OC)cc23)CC1 | 0.046 µM | – | 101% | 105% | inactive | –
COc1cc2c(C(=O)N3CCC(F)CC3)cn(-c3ccc4scc(C)c4c3)c(=O)c2cc1OC | 0.069 µM | 0.34 µM | 104% | 107% | inactive | inhibition [12]: < 50%; solubility kinetic [13]: 96.4 µM (≈ 46.3 µg/mL); Activity [14]: Active; inhibition [15]: < 50%; Ratio [16]: 1.4; Papp [17]: 22.2 10^-6 cm/s; inhibition [18]: < 50%; inhibition [19]: < 50%
COc1cc2c(C(=O)N3CCC(F)CC3)cn(-c3cccc(N(C)C)c3)c(=O)c2cc1OC | 0.079 µM | 0.95 µM | 94% | 102% | inactive | –
COc1cc2c(C(=O)N3CCC(C#N)CC3)cn(-c3cccc(N(C)C)c3)c(=O)c2cc1OC | 0.102 µM | – | 92% | 89% | inactive | –
COc1cc2c(C(=O)N3CCCCC3)cn(-c3ccc4ccn(C)c4c3)c(=O)c2cc1OC | 0.064 µM | 0.46 µM | 109% | 104% | inactive | –
CCCCCCCCCCCCCCCCOC[C@@H](O)COP(=O)(O)O | – | – | – | – | – | EC50 [2]: 0.015 µM; EC50 [4]: 0.095 µM
COc1cc2c(C(=O)N3CCC(F)CC3)cn(-c3cccc(C(C)C)c3)c(=O)c2cc1OC | 0.2 µM | 0.394 µM | 98% | 103% | inactive | –
COc1cc2c(C(=O)N3CCC(F)CC3)cn(-c3ccc4occ(C)c4c3)c(=O)c2cc1OC | 0.144 µM | 0.203 µM | 100% | 102% | inactive | –
COc1cc2c(C(=O)N3CCC(OC)CC3)cn(-c3cccc(N(C)C)c3)c(=O)c2cc1OC | 0.64 µM | – | – | 89% | inactive | –
COc1cc2c(C(=O)N3CCCCC3)cn(-c3ccc4occ(C)c4c3)c(=O)c2cc1OC | 0.048 µM | 0.19 µM | 88% | 105% | inactive | –
COc1cc2c(=O)n(-c3cccc(N(C)C)c3)cc(C(=O)N3CCC(F)CC3)c2cc1O | 1.37 µM | – | – | 93% | inactive | –
COc1cc2c(C(=O)N3CCC(F)CC3)cn(-c3ccc4occc4c3)c(=O)c2cc1OC | 1.49 µM | – | – | 88% | inactive | –
COc1cc2c(C(=O)N3CCCc4ccccc43)cn(-c3cccc(N(C)C)c3)c(=O)c2cc1OC | 4.32 µM | – | – | 86% | inactive | –
COc1cc2c(C(=O)N3CCCCC3)cn(-c3cccc(C(C)=O)c3)c(=O)c2cc1OC | 1.76 µM | – | – | 74% | inactive | –
COc1cc2c(C(=O)N3CCC(c4ccccc4)CC3)cn(-c3cccc(N(C)C)c3)c(=O)c2cc1OC | 1.19 µM | – | – | 108% | inactive | –
COc1cc2c(C(=O)N3CCCCCCC3)cn(-c3cccc(N(C)C)c3)c(=O)c2cc1OC | 0.301 µM | – | – | 109% | inactive | –
